Assay results: ChEMBL document CHEMBL2429843 (J Med Chem, 2013)

Experiments:
[1] = Inhibition of Escherichia coli TrmD using S-[methyl-3H] adenosyl-L-methionine as substrate assessed as leucine-tRNA methylation after 1 hr by scintillation proximity assay
How it was run: (§1)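 Radiometric SPA: TrmD in 50 mM HEPES pH 7.5 with 5 mM MgCl2 (E. coli and K. pneumoniae 10 nM, S. aureus 10 nM, P. aeruginosa 5 nM, H. influenzae 4 nM in enzyme reagent), mixed 1:1 with a reagent of 0.05 μM [3H]SAM, 2 μM unlabelled SAM and 2 μM synthetic E. coli leucine-tRNA. Compounds are 2-fold serial DMSO dilutions. Incubation is 1 h at room temperature.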

[2] = molecular target: T1, Histone-lysine N-methyltransferase SETD7 (Homo sapiens) (UniProt Q8WTS6); test: Inhibition of human SET7/9 at 20 uM relative to control
T1 sequence (whole entry): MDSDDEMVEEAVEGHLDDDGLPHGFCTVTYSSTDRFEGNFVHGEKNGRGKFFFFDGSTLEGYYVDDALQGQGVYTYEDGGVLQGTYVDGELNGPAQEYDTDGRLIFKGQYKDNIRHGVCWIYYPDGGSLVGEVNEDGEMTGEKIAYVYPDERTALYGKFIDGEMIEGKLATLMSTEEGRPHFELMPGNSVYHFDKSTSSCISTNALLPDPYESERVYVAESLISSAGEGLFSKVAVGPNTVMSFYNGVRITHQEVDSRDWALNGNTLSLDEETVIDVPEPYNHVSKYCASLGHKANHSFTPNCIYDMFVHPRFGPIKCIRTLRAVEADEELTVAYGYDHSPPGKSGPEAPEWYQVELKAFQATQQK

[3] = Selectivity ratio for Escherichia coli TrmD over human SET7/9
[4] = Inhibition of Haemophilus influenzae TrmD using S-[methyl-3H] adenosyl-L-methionine as substrate assessed as leucine-tRNA methylation after 1 hr by scintillation proximity assay; how it was run: as §1
Haemophilus influenzae = test: Antibacterial activity against recombinant Haemophilus influenzae harboring acrB::cap mutant assessed as growth inhibition by broth microdilution method; assay type: functional
[5] = Selectivity ratio for Escherichia coli TrmD over human PRMT1
[6] = molecular target: Protein arginine N-methyltransferase 1 (Homo sapiens) (UniProt Q99873); test: Inhibition of human PRMT1 at 20 uM relative to control
Sequence of Protein arginine N-methyltransferase 1 (Homo sapiens) (Q99873 whole entry, looked up): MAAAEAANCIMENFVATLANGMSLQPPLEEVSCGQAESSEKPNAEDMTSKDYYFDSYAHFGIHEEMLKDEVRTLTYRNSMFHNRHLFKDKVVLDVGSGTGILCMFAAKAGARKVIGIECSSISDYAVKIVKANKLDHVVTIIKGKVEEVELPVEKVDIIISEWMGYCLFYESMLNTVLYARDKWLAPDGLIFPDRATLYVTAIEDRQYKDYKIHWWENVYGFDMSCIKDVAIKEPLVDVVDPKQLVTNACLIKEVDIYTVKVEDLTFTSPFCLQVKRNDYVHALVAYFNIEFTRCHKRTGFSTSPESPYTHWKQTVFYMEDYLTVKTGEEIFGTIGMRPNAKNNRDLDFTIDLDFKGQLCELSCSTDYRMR

[7] = Inhibition of Staphylococcus aureus TrmD using S-[methyl-3H] adenosyl-L-methionine as substrate assessed as leucine-tRNA methylation after 1 hr by scintillation proximity assay; how it was run: as §1

What does the source list for `O=C(NCc1ccc(CN2CCC(O)C2)cc1)c1csc2nc[nH]c(=O)c12` (stereo not drawn)?
IC50 [1]: 420 nM; inhibition [2]: < 10%; Selectivity ratio [3]: 50; IC50 [4]: 370 nM; MIC (Haemophilus influenzae): 3.1 µM; Selectivity ratio [5]: 50; inhibition [6]: < 10%; IC50 [7]: 4.4 µM
